Laboratory results as given in ChEMBL document CHEMBL1781927, “Highly selective c-Jun N-terminal kinase (JNK) 3 inhibitors with in vitro CNS-like pharmacokinetic properties II. Central core replacement” (Bioorg Med Chem Lett, 2011).
pIC50: −log10 of the molar value. In brackets after ≈: the same amount, converted by molar mass.

Key:
[1] = molecular target: Serine/threonine-protein kinase PLK1 (Homo sapiens) (UniProt P53350); assay: Inhibition of PLK1 at 10 uM
[2] = molecular target: Receptor tyrosine-protein kinase erbB-4 (Homo sapiens) (UniProt Q15303); assay: Inhibition of ERBB4 at 10 uM
[3] = Oxidative metabolic stability in mouse liver microsomes assessed as compound remaining after 30 mins; type: ADME, Microsome; conditions: read-out: Stability
Procedure, shortened: (§1)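 Liver microsomes, mouse or human, were incubated with the compound for 30 min under oxidative conditions. The read-out is the percent of parent compound remaining.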

[4] = molecular target: Macrophage colony-stimulating factor 1 receptor (Homo sapiens) (UniProt P07333); assay: Inhibition of CSF1R at 10 uM
[5] = molecular target: Dual specificity protein kinase CLK1 (Homo sapiens) (UniProt P49759); assay: Inhibition of CLK1 at 10 uM
[6] = Efflux ratio, permeability from apical to basolateral side to basolateral to apical side in MDR1 expressing MDCK2 cells at 5 uM after 120 mins; type: ADME, cell-based, Canis lupus familiaris; conditions: dog, mdck-ii, 2 h
[7] = Solubility of the compound; type: physicochemical
[8] = molecular target: Serine/threonine-protein kinase 3 (Homo sapiens) (UniProt Q13188); assay: Inhibition of STK3 at 10 uM
[9] = molecular target: Tyrosine-protein kinase Lck (Homo sapiens) (UniProt P06239); assay: Inhibition of LCK at 10 uM
[10] = molecular target: Receptor-interacting serine/threonine-protein kinase 2 (Homo sapiens) (UniProt O43353); assay: Inhibition of RIPK2 at 10 uM
Chain of Receptor-interacting serine/threonine-protein kinase 2 (Homo sapiens) (O43353 whole entry): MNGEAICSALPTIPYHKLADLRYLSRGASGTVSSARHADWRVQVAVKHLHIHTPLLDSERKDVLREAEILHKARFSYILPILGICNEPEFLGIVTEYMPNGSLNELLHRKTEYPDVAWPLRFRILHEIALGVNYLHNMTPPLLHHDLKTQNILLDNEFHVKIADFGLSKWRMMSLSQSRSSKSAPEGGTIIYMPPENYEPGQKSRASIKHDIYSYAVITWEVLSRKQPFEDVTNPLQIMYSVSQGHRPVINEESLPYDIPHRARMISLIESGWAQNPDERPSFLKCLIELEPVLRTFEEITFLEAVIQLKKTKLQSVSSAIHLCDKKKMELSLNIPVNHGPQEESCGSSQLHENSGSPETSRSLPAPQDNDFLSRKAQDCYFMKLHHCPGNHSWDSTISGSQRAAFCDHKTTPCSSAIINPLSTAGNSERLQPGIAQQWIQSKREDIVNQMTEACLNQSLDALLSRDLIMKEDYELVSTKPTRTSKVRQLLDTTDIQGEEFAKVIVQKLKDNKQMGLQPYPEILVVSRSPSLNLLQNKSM

[11] = molecular target: PI3-kinase p110-alpha/p85-alpha (Homo sapiens) (UniProt P27986+P42336); assay: Inhibition of PIK3CA/PIK3R1 at 10 uM; type: protein-complex assay
[12] = molecular target: Dual specificity protein kinase TTK (Homo sapiens) (UniProt P33981); assay: Inhibition of TTK at 10 uM
[13] = molecular target: Receptor-type tyrosine-protein kinase FLT3 (Homo sapiens) (UniProt P36888); assay: Inhibition of FLT3 at 10 uM
[14] = molecular target: Serine/threonine-protein kinase MARK2 (Homo sapiens) (UniProt Q7KZI7); assay: Inhibition of MARK2 at 10 uM
Chain of Serine/threonine-protein kinase MARK2 (Homo sapiens) (Q7KZI7 whole entry): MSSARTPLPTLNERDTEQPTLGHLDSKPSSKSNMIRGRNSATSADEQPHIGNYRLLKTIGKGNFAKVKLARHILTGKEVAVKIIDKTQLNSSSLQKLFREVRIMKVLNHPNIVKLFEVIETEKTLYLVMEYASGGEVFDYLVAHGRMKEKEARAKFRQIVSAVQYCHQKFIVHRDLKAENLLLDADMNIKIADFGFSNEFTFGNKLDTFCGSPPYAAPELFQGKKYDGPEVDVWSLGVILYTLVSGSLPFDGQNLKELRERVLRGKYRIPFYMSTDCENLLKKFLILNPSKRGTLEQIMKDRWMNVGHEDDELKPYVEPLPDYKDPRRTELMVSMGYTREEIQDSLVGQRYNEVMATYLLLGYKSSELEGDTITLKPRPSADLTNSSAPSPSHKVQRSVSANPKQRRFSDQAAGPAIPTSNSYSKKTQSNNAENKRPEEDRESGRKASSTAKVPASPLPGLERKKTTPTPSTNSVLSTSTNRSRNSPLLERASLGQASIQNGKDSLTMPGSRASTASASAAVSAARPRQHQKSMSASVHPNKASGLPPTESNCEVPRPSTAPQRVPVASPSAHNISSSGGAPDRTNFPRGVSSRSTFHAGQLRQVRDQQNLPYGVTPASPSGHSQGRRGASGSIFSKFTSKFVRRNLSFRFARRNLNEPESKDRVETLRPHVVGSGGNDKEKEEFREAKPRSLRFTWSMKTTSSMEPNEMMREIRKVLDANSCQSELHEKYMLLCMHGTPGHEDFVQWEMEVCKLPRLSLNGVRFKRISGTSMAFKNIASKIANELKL

[15] = Oxidative metabolic stability in human liver microsomes assessed as compound remaining after 30 mins; type: ADME, Microsome; conditions: read-out: Stability; procedure, shortened: as §1
[16] = molecular target: Insulin receptor (Homo sapiens) (UniProt P06213); assay: Inhibition of INSR at 10 uM
[17] = molecular target: Protein-tyrosine kinase 2-beta (Homo sapiens) (UniProt Q14289); assay: Inhibition of PTK2B at 10 uM
[18] = Metabolic stability in mouse liver microsomes assessed as compound remaining after 60 mins in presence of UDPGA; type: ADME, Microsome; conditions: read-out: Stability
[19] = molecular target: Serine/threonine-protein kinase PLK2 (Homo sapiens) (UniProt Q9NYY3); assay: Inhibition of PLK2 at 10 uM
[20] = molecular target: T1, Mitogen-activated protein kinase 10 (Homo sapiens, UniProt P53779); assay: Inhibition of JNK3 by TR-FRET assay
T1 sequence (P53779 whole entry): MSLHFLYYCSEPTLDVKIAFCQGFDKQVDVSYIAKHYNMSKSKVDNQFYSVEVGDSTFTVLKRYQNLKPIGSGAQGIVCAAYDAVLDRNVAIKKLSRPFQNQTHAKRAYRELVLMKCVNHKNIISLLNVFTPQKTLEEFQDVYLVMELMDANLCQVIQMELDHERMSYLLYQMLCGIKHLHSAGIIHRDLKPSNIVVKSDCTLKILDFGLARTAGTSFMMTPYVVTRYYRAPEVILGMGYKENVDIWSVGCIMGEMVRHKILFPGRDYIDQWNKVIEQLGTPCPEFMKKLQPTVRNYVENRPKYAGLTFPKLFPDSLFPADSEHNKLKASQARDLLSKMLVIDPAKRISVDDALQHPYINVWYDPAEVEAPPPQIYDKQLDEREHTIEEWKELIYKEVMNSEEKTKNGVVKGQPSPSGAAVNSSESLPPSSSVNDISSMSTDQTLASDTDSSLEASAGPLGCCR
Procedure, shortened: (§2)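 IC50s were determined at a single fixed ATP concentration, and each value is the mean of at least three independent experiments.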

[21] = molecular target: Serine/threonine-protein kinase PLK3 (Homo sapiens) (UniProt Q9H4B4); assay: Inhibition of PLK3 at 10 uM
Chain of Serine/threonine-protein kinase PLK3 (Homo sapiens) (Q9H4B4 whole entry, looked up): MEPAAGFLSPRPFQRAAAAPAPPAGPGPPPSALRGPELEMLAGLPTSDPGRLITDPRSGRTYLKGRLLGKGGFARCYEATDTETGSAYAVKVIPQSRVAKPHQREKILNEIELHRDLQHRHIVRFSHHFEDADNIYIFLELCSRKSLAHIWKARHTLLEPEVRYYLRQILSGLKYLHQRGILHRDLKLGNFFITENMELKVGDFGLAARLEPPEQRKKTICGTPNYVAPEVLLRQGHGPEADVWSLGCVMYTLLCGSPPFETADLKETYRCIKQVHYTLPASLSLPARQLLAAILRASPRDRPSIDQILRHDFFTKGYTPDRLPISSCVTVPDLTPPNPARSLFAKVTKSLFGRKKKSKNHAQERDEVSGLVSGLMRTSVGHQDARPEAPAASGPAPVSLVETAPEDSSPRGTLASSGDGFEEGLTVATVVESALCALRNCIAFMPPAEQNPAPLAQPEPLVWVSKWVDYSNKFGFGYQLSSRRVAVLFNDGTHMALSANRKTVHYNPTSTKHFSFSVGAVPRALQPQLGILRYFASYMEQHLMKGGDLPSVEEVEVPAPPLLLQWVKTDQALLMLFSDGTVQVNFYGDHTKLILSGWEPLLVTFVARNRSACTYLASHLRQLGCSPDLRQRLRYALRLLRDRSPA

[22] = molecular target: RAC-alpha serine/threonine-protein kinase (Homo sapiens) (UniProt P31749); assay: Inhibition of AKT1 at 10 uM
[23] = molecular target: T1, Mitogen-activated protein kinase 10; assay: Inhibition of MAPK10 at 10 uM
[24] = molecular target: Cyclin-dependent kinase 2/cyclin A (Homo sapiens) (UniProt P24941+P20248+P78396); assay: Inhibition of CDK2/cyclin A at 10 uM; type: protein-complex assay
[25] = molecular target: Serine/threonine-protein kinase Chk1 (Homo sapiens) (UniProt O14757); assay: Inhibition of CHEK1 at 10 uM
[26] = molecular target: Tyrosine-protein kinase ABL1 (Homo sapiens) (UniProt P00519); assay: Inhibition of ABL1 at 10 uM
[27] = molecular target: Calcium/calmodulin-dependent protein kinase type II subunit alpha (Homo sapiens) (UniProt Q9UQM7); assay: Inhibition of CAMK2A at 10 uM
[28] = molecular target: Glycogen synthase kinase-3 beta (Homo sapiens) (UniProt P49841); assay: Inhibition of GSK3B at 10 uM
[29] = molecular target: Leucine-rich repeat serine/threonine-protein kinase 2 (Homo sapiens) (UniProt Q5S007); assay: Inhibition of LRRK2 at 10 uM
[30] = Selectivity ratio of IC50 for JNK1 to IC50 for JNK3
[31] = molecular target: Proto-oncogene tyrosine-protein kinase receptor Ret (Homo sapiens) (UniProt P07949); assay: Inhibition of RET at 10 uM
[32] = molecular target: Serine/threonine-protein kinase 16 (Homo sapiens) (UniProt O75716); assay: Inhibition of STK16 at 10 uM
[33] = molecular target: Dual specificity tyrosine-phosphorylation-regulated kinase 1B (Homo sapiens) (UniProt Q9Y463); assay: Inhibition of DYRK1B at 10 uM
[34] = molecular target: Tyrosine-protein kinase JAK1 (Homo sapiens) (UniProt P23458); assay: Inhibition of JAK1 at 10 uM
Chain of Tyrosine-protein kinase JAK1 (Homo sapiens) (P23458 whole entry): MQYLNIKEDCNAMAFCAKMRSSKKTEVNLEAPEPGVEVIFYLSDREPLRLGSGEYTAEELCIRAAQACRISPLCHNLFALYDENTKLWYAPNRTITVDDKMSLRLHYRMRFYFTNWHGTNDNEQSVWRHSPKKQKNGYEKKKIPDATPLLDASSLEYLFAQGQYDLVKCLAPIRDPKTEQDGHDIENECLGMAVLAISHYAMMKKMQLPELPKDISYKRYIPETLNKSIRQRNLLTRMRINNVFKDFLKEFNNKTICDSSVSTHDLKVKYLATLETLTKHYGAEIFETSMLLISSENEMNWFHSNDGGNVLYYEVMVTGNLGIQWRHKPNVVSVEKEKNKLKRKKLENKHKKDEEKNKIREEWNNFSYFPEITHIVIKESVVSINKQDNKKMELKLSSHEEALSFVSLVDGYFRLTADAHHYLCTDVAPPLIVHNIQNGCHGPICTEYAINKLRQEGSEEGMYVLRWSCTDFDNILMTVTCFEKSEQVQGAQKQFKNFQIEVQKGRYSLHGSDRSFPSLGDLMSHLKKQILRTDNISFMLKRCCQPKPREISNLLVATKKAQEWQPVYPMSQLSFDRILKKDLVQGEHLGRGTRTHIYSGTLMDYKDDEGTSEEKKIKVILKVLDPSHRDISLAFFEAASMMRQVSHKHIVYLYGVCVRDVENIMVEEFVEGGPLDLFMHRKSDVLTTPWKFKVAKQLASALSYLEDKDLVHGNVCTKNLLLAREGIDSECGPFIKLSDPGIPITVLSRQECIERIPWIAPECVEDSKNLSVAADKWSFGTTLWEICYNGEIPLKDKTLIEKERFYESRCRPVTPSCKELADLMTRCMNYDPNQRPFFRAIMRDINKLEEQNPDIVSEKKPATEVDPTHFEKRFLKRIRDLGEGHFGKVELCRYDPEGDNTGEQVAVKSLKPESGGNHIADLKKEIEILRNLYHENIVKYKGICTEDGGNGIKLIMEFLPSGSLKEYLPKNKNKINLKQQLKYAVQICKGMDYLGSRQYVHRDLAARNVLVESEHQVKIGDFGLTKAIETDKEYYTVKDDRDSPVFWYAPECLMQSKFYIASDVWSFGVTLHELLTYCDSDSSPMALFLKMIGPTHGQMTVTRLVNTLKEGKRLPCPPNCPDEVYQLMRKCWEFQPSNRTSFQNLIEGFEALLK

[35] = molecular target: Mitogen-activated protein kinase 1 (Homo sapiens) (UniProt P28482); assay: Inhibition of MAPK1 at 10 uM
[36] = molecular target: Serine/threonine-protein kinase PAK 4 (Homo sapiens) (UniProt O96013); assay: Inhibition of PAK4 at 10 uM
[37] = molecular target: Mitogen-activated protein kinase 8 (Homo sapiens, UniProt P45983); assay: Inhibition of JNK1 by TR-FRET assay; procedure, shortened: as §2
Chain of Mitogen-activated protein kinase 8 (P45983 whole entry): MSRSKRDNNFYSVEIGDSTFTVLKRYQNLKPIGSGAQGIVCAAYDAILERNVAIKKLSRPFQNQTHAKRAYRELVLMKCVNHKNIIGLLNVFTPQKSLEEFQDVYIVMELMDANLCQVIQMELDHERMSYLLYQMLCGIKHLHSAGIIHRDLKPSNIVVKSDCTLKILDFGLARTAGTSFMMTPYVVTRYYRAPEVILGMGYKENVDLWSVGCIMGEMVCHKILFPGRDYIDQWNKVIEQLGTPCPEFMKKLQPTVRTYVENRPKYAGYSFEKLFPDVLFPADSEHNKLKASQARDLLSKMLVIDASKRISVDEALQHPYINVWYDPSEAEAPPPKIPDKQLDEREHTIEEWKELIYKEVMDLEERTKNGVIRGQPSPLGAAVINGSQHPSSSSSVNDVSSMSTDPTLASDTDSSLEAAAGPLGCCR

[38] = molecular target: Rho-associated protein kinase 2 (Homo sapiens) (UniProt O75116); assay: Inhibition of ROCK2 at 10 uM
[39] = molecular target: Tyrosine-protein kinase SYK (Homo sapiens) (UniProt P43405); assay: Inhibition of SYK at 10 uM
[40] = molecular target: RAF proto-oncogene serine/threonine-protein kinase (Homo sapiens) (UniProt P04049); assay: Inhibition of RAF1 at 10 uM
[41] = molecular target: Cyclin-dependent kinase 5/CDK5 activator 1 (Homo sapiens) (UniProt Q00535+Q15078); assay: Inhibition of CDK5/p25 at 10 uM; type: protein-complex assay
[42] = molecular target: cAMP-dependent protein kinase catalytic subunit alpha (Homo sapiens) (UniProt P17612); assay: Inhibition of PKACA at 10 uM
[43] = molecular target: Mitogen-activated protein kinase 9 (Homo sapiens, UniProt P45984); assay: Inhibition of JNK2 by TR-FRET assay; procedure, shortened: as §2
Chain of Mitogen-activated protein kinase 9 (P45984 whole entry): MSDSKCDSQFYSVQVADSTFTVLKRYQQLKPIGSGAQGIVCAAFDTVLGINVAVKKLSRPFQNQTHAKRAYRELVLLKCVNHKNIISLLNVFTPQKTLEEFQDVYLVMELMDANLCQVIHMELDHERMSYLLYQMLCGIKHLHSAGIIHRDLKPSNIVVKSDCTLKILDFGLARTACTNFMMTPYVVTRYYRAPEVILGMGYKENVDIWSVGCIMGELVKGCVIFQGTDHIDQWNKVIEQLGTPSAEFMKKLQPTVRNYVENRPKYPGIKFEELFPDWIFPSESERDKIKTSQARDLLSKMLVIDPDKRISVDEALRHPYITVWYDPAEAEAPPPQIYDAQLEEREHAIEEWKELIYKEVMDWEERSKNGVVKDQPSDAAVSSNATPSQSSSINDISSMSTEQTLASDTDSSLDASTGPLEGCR

[44] = molecular target: Platelet-derived growth factor receptor alpha (Homo sapiens) (UniProt P16234); assay: Inhibition of PDGFRA at 10 uM
[45] = molecular target: Cyclin-dependent kinase 1/cyclin B1 (Homo sapiens) (UniProt P06493+P14635); assay: Inhibition of CDK1/cyclin B at 10 uM; type: protein-complex assay
[46] = Metabolic stability in human liver microsomes assessed as compound remaining after 60 mins in presence of UDPGA; type: ADME, Microsome; conditions: read-out: Stability
[47] = molecular target: Protein kinase C beta type (Homo sapiens) (UniProt P05771); assay: Inhibition of PRKCB1 at 10 uM

Chain of Serine/threonine-protein kinase PLK1 (Homo sapiens) (P53350 whole entry): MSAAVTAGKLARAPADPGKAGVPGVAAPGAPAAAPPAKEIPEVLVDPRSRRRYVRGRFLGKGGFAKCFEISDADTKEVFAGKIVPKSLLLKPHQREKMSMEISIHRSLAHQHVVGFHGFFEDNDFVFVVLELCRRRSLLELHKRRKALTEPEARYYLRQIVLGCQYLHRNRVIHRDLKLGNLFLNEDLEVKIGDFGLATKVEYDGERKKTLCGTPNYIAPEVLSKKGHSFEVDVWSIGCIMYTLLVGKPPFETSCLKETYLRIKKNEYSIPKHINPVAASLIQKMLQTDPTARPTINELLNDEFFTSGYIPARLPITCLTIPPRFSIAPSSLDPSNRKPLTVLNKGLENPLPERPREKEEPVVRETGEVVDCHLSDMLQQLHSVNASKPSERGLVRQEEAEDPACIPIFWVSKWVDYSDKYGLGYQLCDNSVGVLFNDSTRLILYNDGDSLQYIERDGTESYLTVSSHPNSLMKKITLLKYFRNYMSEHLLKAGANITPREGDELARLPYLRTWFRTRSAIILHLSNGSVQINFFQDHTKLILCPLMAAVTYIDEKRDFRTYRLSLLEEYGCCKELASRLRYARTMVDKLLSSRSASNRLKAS

S=c1[nH]nc(-c2ccncc2)n1-c1ccc2ccccc2c1
inhibition [1]: 22% | inhibition [2]: 12% | remaining at 0.5 h [3]: 100% | inhibition [4]: 46% | inhibition [5]: 5% | Ratio [6]: 1.12 | solubility [7]: 100 µM (≈ 30.4 µg/mL) | inhibition [8]: 0% | inhibition [9]: 0% | inhibition [10]: 4% | inhibition [11]: 42% | inhibition [12]: 39% | inhibition [13]: 41% | inhibition [14]: 1% | remaining at 0.5 h [15]: 100% | inhibition [16]: 5% | inhibition [17]: 1% | remaining at 1 h [18]: 1% | inhibition [19]: 73% | pIC50 [20]: 6.25 | inhibition [21]: 94% | inhibition [22]: 1% | inhibition [23]: 44% | inhibition [24]: 0% | inhibition [25]: 0% | inhibition [26]: 8% | inhibition [27]: 49% | inhibition [28]: 28% | inhibition [29]: 13% | Ratio IC50 [30]: > 10 | inhibition [31]: 0% | inhibition [32]: 0% | inhibition [33]: 16% | inhibition [34]: 0% | inhibition [35]: 2% | inhibition [36]: 8% | pIC50 [37]: 4.90 | inhibition [38]: 25% | inhibition [39]: 26% | inhibition [40]: 45% | inhibition [41]: 19% | inhibition [42]: 93% | pIC50 [43]: 5.53 | inhibition [44]: 11% | inhibition [45]: 3% | remaining at 1 h [46]: 8% | inhibition [47]: 25%
